Assay results from article PMC8814381 (EBioMedicine, 2022).

How the values were obtained:
[1] = system: MDA-MB-231 human breast cancer tumours; format: in vivo, athymic mice; settings: 0.2–1.0 mg/kg i.v., imaged 6–72 h, PDE unit, normal tissue thigh
Outline: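 Female athymic mice, 4–5 weeks old, bore s.c. MDA-MB-231 tumours (1.0 × 10⁶ cells, right back). They received test compound or free dye i.v. (tail vein) at 0.2, 0.5 or 1 mg/kg. Prescans were taken before injection, and 800 nm NIR imaging followed at 6–72 h. The tumour-to-background ratio used ROIs over the whole tumour and over normal tissue (thigh muscle). Statistics: ANOVA.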

[2] = system: TNBC MDA-MB-231 or ER-positive IOWA-1T tumours; assay: Intraoperative imaging of orthotopic MFP xenografts, recurrence follow-up; format: in vivo, athymic mice; settings: 0.5 mg/kg i.v.; for average volume of the recurrent tumours: four weeks after tumour resection
Outline: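 MDA-MB-231 or IOWA-1T cells were injected s.c. at the nipple base into the fourth abdominal fat pad of athymic mice. Once tumours formed, mice received PBS, free dye or test compound at 0.5 mg/kg i.v. After 24 h, tumours were resected with a 2 mm margin under NIR camera monitoring. PBS controls were resected by palpation and direct visualization only. Adverse events during removal and later recurrence at the resection site were recorded.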

[3] = system: triple-negative PDX cells (stage IV) tumours; assay: Image-guided tumour resection in a PDX tumour model, recurrence follow-up; format: in vivo, NSG mice; settings: four weeks after image-guided surgery
Outline: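 Female NSG mice, 4–5 weeks old, carried triple-negative PDX (stage IV) tumours in the mammary fat pads. At 200–300 mm³ they were randomized into five groups: test probe, free dye, two control peptide–dye conjugates, or PBS. Agents were given i.v. (tail vein) at an equivalent of 0.5 mg/kg. After 24 h, tumours were excised with a ~2 mm margin under NIR camera guidance (not for PBS). Wounds were sutured, and recurrence was assessed 4 weeks later.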

[4] = system: multiple subtypes of breast cancer; assay: Overall recurrence in multiple breast cancer animal models; format: in vivo, mice
PDX tumour margins = assay: Histological analysis; format: in vivo, NSG mice; settings: PDX model, H&E and Ki-67, sixteen mammary tissue samples from eight mice
Outline: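 Tumour-margin tissue (~2 mm³) taken at the 6 and 12 o'clock positions around resected PDX tumours in NSG mice. Samples were fixed 24 h in buffered 3.7% formalin, then moved to 70% ethanol. They were paraffin-embedded and cut into 4 μm sections for staining.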

[5] = cited from earlier work

Row | Molecule | tumour/normal tissue ratio of NIR signal [1] | adverse events related to administration during tumour removal [2] | average volume of the recurrent tumours [2] | average volume of the recurrent tumours [3] | average recurrent tumour volume, multiple subtypes of breast cancer ([4]; Figures 4,6 pooled) | positive margin rate (PDX tumour margins) | specificity ([4]; from tumour recurrence rate 8%, N = 2/24) | stability [5] | water solubility [5]
1 | CC1(C)C(/C=C/C=C/C=C/C=C2\N(CCCCS(=O)(=O)O)c3ccc4ccccc4c3C2(C)C)=[N+](CCCCS(=O)(=O)[O-])c2ccc3ccccc3c21 [ICG, indocyanine green] | ~1 | no apparent adverse events | 423 mm^3 | 1952 mm^3 | 1188 mm^3 | – | – | – | –
2 | ICG-p28: NIR fluorescence imaging probe composed of tumour-targeting peptide p28 and the NIR dye indocyanine green (ICG) | – | no apparent adverse events | 197 mm^3 | 403 mm^3 | – | malignant cell free margin | 92% | – | –
3 | p28: Pseudomonas aeruginosa azurin-derived cell-penetrating peptide, tested in two phase I clinical trials | – | – | – | – | – | – | – | stable | highly water soluble
